Experimental data reported in article PMC3674282 (Nature Communications, 2013).
Residue numbers refer to the chain shown, from its start.

Legend:
Ac-AChBP [1] = molecular target: T1, Ac-AChBP (Aplysia californica, UniProt Q8WSF8); test: isothermal titration calorimetry; assay type: binding; conditions: 25°, PBS
T1 sequence (Q8WSF8 20-236): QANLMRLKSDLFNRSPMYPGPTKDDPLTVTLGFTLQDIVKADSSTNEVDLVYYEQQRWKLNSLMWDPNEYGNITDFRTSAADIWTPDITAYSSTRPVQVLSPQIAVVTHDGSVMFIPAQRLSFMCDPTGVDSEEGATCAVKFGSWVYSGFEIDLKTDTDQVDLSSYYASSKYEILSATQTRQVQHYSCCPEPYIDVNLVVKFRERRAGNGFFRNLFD
Method in brief: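 The protein was dialysed into PBS and the test compound was dissolved in the same buffer. Titrations ran on a VP-ITC microcalorimeter at 25°. Heat of dilution from ligand titrated into buffer alone was subtracted as background. Data were fitted by non-linear least squares to a one-set-of-sites model.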

Ac-AChBP [2] = molecular target: T1, Ac-AChBP; test: affinity by tryptophan fluorescence quenching; assay type: binding
Method in brief: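 Untagged wild-type Ac-AChBP, purified from Sf21 insect cells, at 1 μM in binding sites, equilibrated with a dilution series of test compound for 1 h. Tryptophan fluorescence read on a plate reader: excitation 280 nm, emission 340 nm (slit 8 nm). Data normalised and pKi obtained by fitting a sigmoidal dose–response curve.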

Ac-AChBP [3] = molecular target: T1, Ac-AChBP; test: titration of AO with Ac-AChBP by AO fluorescence quenching; assay type: binding; conditions: AO 100 μM titrated with Ac-AChBP, absence of nicotine
Method in brief: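 Test compound at 100 μM was titrated with increasing Ac-AChBP. Its own fluorescence was monitored with excitation at 495 nm and emission at 525 nm (slit 10 nm). A competition arm, where indicated, included 1 mM nicotine.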

human α7 nAChRs = human α7 nAChRs (Homo sapiens, UniProt P36544); test: electrophysiology on Xenopus oocytes expressing human α7 nAChR; assay type: cell-based
solubility = assay type: physicochemical; conditions: in words
Ac-AChBP Y186A = molecular target: T2, Ac-AChBP Y186A (Aplysia californica, UniProt Q8WSF8, Y205A); test: radioligand displacement on mutant Ac-AChBP Y186A; assay type: binding; conditions: Y186 mutated to alanine
T2 sequence (Q8WSF8 20-236 Y205A): T1 sequence (Q8WSF8 20-236) with Y186A

Ac-AChBP [4] = molecular target: T1, Ac-AChBP; test: biochemical; assay type: binding
Ac-AChBP [5] = molecular target: T1, Ac-AChBP; test: equilibrium titration of binding sites by tryptophan fluorescence quenching; conditions: Ac-AChBP 20 μM binding sites
Method in brief: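 Ac-AChBP (20 μM in binding sites) was titrated with rising test compound until quenching fell below 8%. Tryptophan emission was read at 340 nm with excitation at 280 nm. Stoichiometry came from a straight line fitted through the average of the plateau points.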

human α7 nAChR = human α7 nAChR (Homo sapiens, UniProt P36544); test: radioligand displacement; assay type: binding
Method in brief: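 SH-SY5Y neuroblastoma cells expressing human α7 nAChR were washed three times, stored as frozen pellets at −80 °C, then resuspended in ice-cold buffer and sonicated. Incubation used PBS/20 mM Tris pH 7.4/0.05% Tween, test compound at 10−3–10−11 M and [3H]MLA at 2 nM final, for 1.5 h at room temperature with shaking and protected from light. Bound label was collected on PEI-pretreated GF/C filters, washed with ice-cold 50 mM Tris pH 7.4 and counted. Curves were fitted by non-linear least squares; mean±s.e.m. of ≥3 independent experiments.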

Ac-AChBP Y193A = molecular target: T3, Ac-AChBP Y193A (Aplysia californica, UniProt Q8WSF8, Y212A); test: radioligand displacement on mutant Ac-AChBP Y193A; assay type: binding; conditions: Y193 mutated to alanine
T3 sequence (Q8WSF8 20-236 Y212A): T1 sequence (Q8WSF8 20-236) with Y193A

Sequence of human α7 nAChR (P36544 23-502): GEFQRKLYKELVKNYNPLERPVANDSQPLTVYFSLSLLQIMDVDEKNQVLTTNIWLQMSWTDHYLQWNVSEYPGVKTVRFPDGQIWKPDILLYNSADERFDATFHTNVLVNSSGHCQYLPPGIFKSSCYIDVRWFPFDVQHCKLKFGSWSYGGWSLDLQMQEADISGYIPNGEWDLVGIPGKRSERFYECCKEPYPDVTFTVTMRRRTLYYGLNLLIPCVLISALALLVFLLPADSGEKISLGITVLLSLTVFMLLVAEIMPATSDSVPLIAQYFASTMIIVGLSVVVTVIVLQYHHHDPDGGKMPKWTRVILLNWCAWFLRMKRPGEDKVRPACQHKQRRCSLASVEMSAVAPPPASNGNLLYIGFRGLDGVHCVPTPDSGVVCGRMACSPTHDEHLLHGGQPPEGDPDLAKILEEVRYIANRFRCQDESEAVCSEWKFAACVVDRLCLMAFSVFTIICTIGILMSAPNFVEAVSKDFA
Sequence of human α7 nAChRs (P36544 23-502): as above

CN(C)c1ccc2cc3ccc(N(C)C)cc3nc2c1 [AO, acridine orange]
stoichiometric ratio (n) by ITC (Ac-AChBP [1]; 0.5 mM ligand into 20 μM Ac-AChBP): 3–4
Kd (Ac-AChBP [1]; Kd by ITC): 1.86 µM
Ki (Ac-AChBP [2]): 1.58 µM
stoichiometric ratio at which Ac-AChBP quenched AO fluorescence (Ac-AChBP [3]): 0.3
IC50 (human α7 nAChRs): 7.3 µM
solubility (solubility): highly soluble

Cc1cc(C)nc(C(=N)Nc2nc(-c3ccccn3)cc3ccccc23)n1 [VUF9432, 4,6-dimethyl-N-(3-(pyridin-2-yl)isoquinoline-1-yl)-pyrimidine-2-carboximidamide]
affinity for Ac-AChBP Y186A mutant (Ac-AChBP Y186A): loss of affinity
effect on α7 nAChR expressed in oocytes (human α7 nAChRs; data not shown): did not observe any effect
Ki (Ac-AChBP [4]): 11 µM
stoichiometric ratio ligand/AChBP (ligands per protomer/binding site) (Ac-AChBP [5]): three
pKi for α7 nAChR (human α7 nAChR; [3H]MLA displacement, radioligand not fully displaced): around five
displacement of [3H]MLA at the highest concentration tested (human α7 nAChR; highest concentration tested): not fully displaced
solubility (solubility): not very soluble
affinity for Ac-AChBP Y193A mutant (Ac-AChBP Y193A): loss of affinity

Nc1nc(-c2ccccn2)cc2ccccc12 [compound 2, 1-Amino-3-(2-pyridyl)isoquinoline]
stoichiometric ratio ligand/AChBP (ligands per protomer/binding site) (Ac-AChBP [5]): multiple copies

Nc1nc(-c2cccnc2)cc2ccccc12 [compound 3, 1-Amino-3-(3-pyridyl)isoquinoline]
stoichiometric ratio ligand/AChBP (ligands per protomer/binding site) (Ac-AChBP [5]): multiple copies
